# The entries come from a sample that favours hits as a whole.
# Cl transport mod = modulators of human KCC2 chloride dependent transport; actives 2.2% (n = 190,000); KCC2 cells, thallium flux FluoZin-2 fluorescence; B-score of Tl+ flux slope (higher = more flux/activation; lower = inhibition) at 10 µM; AID 1456;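 active means thallium flux slope and its plate-corrected score both differing from the plate sample mean at a set confidence after two filtering rounds, in either direction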;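 further: slope of fluorescence scaled to starting intensity during 10 to 20 s after thallium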
# pCIP destab = lowers stability of the mouse p/CIP coactivator protein. Q05BA5. F442A p/CIP-EGFP cells, EGFP fluorescence, 16 h. decrease of EGFP signal, % at 10 µM. actives 0.01% (n = 290,000). AID 1984;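 active means EGFP signal decrease of at least 30% at 10 µM or well 3 SD below plate mean, unless failing retest; inactive means the rest, including hits failing retest or dose response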
# Dynein transport = blocks dynein driven cargo transport along microtubules. actives 0.47% (n = 220,000). 3617.4 mouse cells, GR-EGFP nuclear translocation imaging; test concentration mostly 20 µM; stimulated with dexamethasone, 1 µM; active compounds read low. z-score, hits read low;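 active means plate z-score of nuclear minus cytoplasmic receptor signal below a set negative limit, without overly bright fluorescence or cell loss, cut at about -3.5 in these data, passing the limit was not always enough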;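 further: z-score of nuclear minus cytoplasmic ring GR-EGFP intensity difference per well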
#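 Medium: Induction medium lacking tetracycline, stripped serum | Probe or stimulus: 1.0 µM final dexamethasone stimulus | Schedule: 48 h induction, then 1 h compound, then 30 min agonist, 37 °C | Signal: Automated 10x imaging of fixed Hoechst-stained cells | Evaluation: Per-cell GR-EGFP intensity, nucleus versus surrounding cytoplasmic ring, well-averaged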
# ABCB6 inh 2 = inhibitors of human ABC transporter ABCB6. K562-ABCB6 porphyrin accumulation, flow cytometry, 1 h; active compounds read low. AID 602162. Q9NP58. actives 0.19% (n = 360,000). fluorescence ratio to DMSO, % at 10 µM;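 active means fluorescence ratio to DMSO below 75%, the collection mean minus 3 SD; inconclusive means too few cells collected in the well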;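 further: signal is porphyrin accumulated inside mitochondria; 100% equals median channel fluorescence of DMSO control wells; lower ratio means ABCB6 inhibition with less porphyrin fluorescence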
# Target sequence (Q9NP58 whole entry, looked up): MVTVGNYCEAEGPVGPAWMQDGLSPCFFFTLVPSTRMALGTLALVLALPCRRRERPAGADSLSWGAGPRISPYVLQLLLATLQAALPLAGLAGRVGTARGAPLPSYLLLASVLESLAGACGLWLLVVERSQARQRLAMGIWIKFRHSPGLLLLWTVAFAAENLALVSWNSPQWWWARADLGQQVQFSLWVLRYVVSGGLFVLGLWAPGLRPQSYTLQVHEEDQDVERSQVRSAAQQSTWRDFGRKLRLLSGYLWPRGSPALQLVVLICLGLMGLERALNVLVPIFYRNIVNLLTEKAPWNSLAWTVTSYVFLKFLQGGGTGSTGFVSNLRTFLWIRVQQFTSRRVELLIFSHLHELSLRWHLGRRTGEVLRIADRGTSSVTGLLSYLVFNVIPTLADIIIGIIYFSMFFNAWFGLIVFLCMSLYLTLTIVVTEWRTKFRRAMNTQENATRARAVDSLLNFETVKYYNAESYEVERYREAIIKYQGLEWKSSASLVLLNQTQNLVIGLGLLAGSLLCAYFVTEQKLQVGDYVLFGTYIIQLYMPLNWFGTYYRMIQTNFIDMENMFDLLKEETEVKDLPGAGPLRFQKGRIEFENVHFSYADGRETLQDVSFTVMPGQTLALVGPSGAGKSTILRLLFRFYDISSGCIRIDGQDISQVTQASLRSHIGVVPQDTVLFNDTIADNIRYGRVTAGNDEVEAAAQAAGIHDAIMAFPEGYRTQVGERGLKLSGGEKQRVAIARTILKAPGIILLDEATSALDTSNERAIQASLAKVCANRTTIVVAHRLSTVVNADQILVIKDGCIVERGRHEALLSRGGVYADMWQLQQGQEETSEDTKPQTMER
# V-ATPase pHluor = yeast V-ATPase proton transport regulation by pHLuorin. S. cerevisiae, pHLuorin cytosolic pH fluorescence. response, % at 10 µM. actives 0.37% (n = 350,000). AID 504577; in the data active means response mostly above about 7.3%, no sharp cut-off; inactive means mostly below about 5.4%; further: actives read high
# KCC2 sec1 = KCC2 (human) modulation, secondary assay. shares compounds with Cl transport mod. HEK293-KCC2, thallium flux, FluoZin2 fluorescence; active compounds read high. normalised thallium flux (F/F0 slope) at 10 µM. actives 15% (n = 3,700). AID 1713;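 active means thallium flux slope above the same plate's solvent-only control mean plus 3 SD; inconclusive means the two replicate wells disagree; inactive means no significant difference from solvent-only control wells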
# KCC2 bumet counter = thallium flux despite bumetanide block in KCC2 cells, secondary assay 3. shares compounds with Cl transport mod. HEK293-KCC2 + bumetanide/ouabain, thallium flux FluoZin2; active compounds read high. normalized thallium flux at 10 µM. actives 49% (n = 3,700). AID 1714;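 active means thallium entry rate above the same plate's blocked-transporter control wells by more than 3 SD; inconclusive means the two repeat wells disagree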;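 further: raw slope of fluorescence over initial fluorescence between 10 and 20 s after thallium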
# KCC2 sec2 = KCC2 (human) modulation, second secondary assay; shares compounds with Cl transport mod; HEK293-KCC2, thallium flux FluoZin2 fluorescence; actives lie on both sides; F/F0 rise rate, 10–20 s post-thallium; normalized thallium flux at 10 µM; actives 23% (n = 3,700); AID 1715;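 active means thallium flux slope more than 3 SD above or below the plate's solvent-only control mean, mostly below; inconclusive means the two repeat wells disagreed; inactive means no significant shift from solvent-only controls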;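 further: raw slope with 0.1% DMSO as baseline and bumetanide as block control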
# HEK counter1 = parental HEK flux effect, counter-screen | thallium flux rate (normalised fluorescence) at 10 µM | shares compounds with Cl transport mod | HEK293 parental cells, thallium flux FluoZin2, ouabain; baseline-ratio fluorescence slope, 10–20 s after thallium | AID 1716 | actives 46% (n = 3,700);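 active means thallium flux rate significantly above the same plate's solvent-only control wells, beyond their mean plus 3 SD; inconclusive means the two replicate wells gave conflicting results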
# KCC2 retest ouab = confirmation of human KCC2 modulators with ouabain. HEK293-KCC2, thallium flux FluoZin2 fluorescence; bidirectional: low = inhibitor, high = activator. AID 1717. actives 48% (n = 3,700). raw Tl+ flux slope (below DMSO = inhibition, above = activation) at 10 µM. shares compounds with Cl transport mod;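 active means thallium flux slope beyond 3 SD from same-plate DMSO control mean in most replicates, usually higher, sometimes lower; inconclusive means repeat tests gave conflicting results; inactive means no significant difference from controls in most replicates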;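 further: slope of initial-normalized fluorescence between seconds 10 and 20 after thallium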
# HEK counter2 = parental HEK flux effect, counter-screen 2; AID 1718; shares compounds with Cl transport mod; actives 33% (n = 3,700); thallium flux slope at 10 µM; HEK293 parental, thallium flux FluoZin-2 fluorescence slope;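 active means thallium flux slope above the same plate's solvent-control mean plus 3 SD in both duplicate wells; inconclusive means duplicate wells that disagreed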;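 further: run without ouabain in cells lacking the KCC2 cotransporter; slope of fluorescence scaled to its starting value between 10 and 20 s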
# An asterisk follows results filed as active; ? = inconclusive; . = not tested or not shown.
SMILES,Cl transport mod,pCIP destab,Dynein transport,ABCB6 inh 2,V-ATPase pHluor,KCC2 sec1,KCC2 bumet counter,KCC2 sec2,HEK counter1,KCC2 retest ouab,HEK counter2
COc1ccc2ccccc2c1CNC(C)CCc1ccccc1 (stereo not given),.,1,.,96,1,.,.,.,.,.,.
COc1ccc(CCN(C)C(=S)NC(=O)c2ccc(F)cc2Cl)cc1OC,9.8*,1,1.2,97,8,0.015*,0.036*,0.028,0.017*,0.033*,0.01*
O=C(c1ccccc1)C1C(=O)c2ccccc2C1=O,.,-3,0.26,98,-3,.,.,.,.,.,.
O=C(N/N=C/c1ccc(Br)s1)c1ccncc1,0.65,-18,0.53,93,-3,.,.,.,.,.,.
O=C(CN1C(=O)CSc2ccccc21)N1CCc2ccccc21,-4.9*,3,2.1,96,1,0.007,0.0055,0.032,0.0084,0.014*,0.011
CCc1cc2c(SCC(=O)C(C#N)=C3N(C)c4ccccc4N3C)ncnc2s1,.,-19,-0.38,92,2,0.0079,0.0095*,0.03,0.007,0.015,0.0098
O=c1c2cc(Cl)ccc2nc(-c2ccccc2)n1O,50*,-8,0.7,101,-1,0.032*,0.073*,0.033,0.034*,0.052*,0.018*
CCC(=O)N(CCC(c1ccc(C)cc1)c1ccco1)Cc1ccco1 (stereo not given),-1.3,-30,-2.4,108,-6,.,.,.,.,.,.
O=[N+]([O-])c1ccc(O)c(C=Nc2ccc3nc(-c4ccccc4)[nH]c3c2)c1,0.4,-4,-0.44,95,0,.,.,.,.,.,.
CN(C(=O)COC(=O)Cc1ccc(Br)cc1)c1c(N)n(Cc2ccccc2)c(=O)[nH]c1=O,.,.,.,102,0,.,.,.,.,.,.
Cc1cc(NC(=O)CSc2nc3ccccc3c(=O)n2Cc2ccc(F)cc2)no1,3.5*,-7,-0.43,95,-3,0.011,0.019*,0.035,?,?,?
CCOC(=O)C1(C(=O)OCC)NC(=O)CC1C (stereo not given),.,.,.,92,0,.,.,.,.,.,.
CN(Cc1ccccc1)S(=O)(=O)c1ccc(Cl)c(C(=O)NCCc2ccccn2)c1,-4.4*,11,-0.41,92,3,0.0073,0.005,0.018*,0.0068,0.012*,0.0092
C=CCn1c(CCNC(=O)c2ccccc2F)nnc1SCC(=O)Nc1nc2ccccc2s1,.,-8,-0.74,101,2,0.016,0.0043,0.025*,0.0064,0.014,0.0086
COC(=O)n1c(=S)oc2cc(Cl)ccc21,3*,-3,-0.6,.,.,0.018*,0.023*,0.035,0.015*,0.029*,0.012
CNc1oc(Cc2cccc3ccccc23)nc1C#N,.,-11,-1.5,104,-5,0.011,0.0082*,?,0.0079,0.014*,?
O=C(CCCc1nc2ccccc2s1)NCc1ccc(F)cc1,-4*,6,0.39,89,-7,0.014*,0.018*,0.034,0.012*,0.023,0.012*
CCOC(=O)[C@H]1[C@H]2COc3cc(OC)ccc3[C@@H]2N2C(=O)N(c3cccc(F)c3)C(=O)[C@@]12C,.,.,.,99,0,.,.,.,.,.,.
O=C(/C=C/c1ccc(F)cc1)NC(=S)N1CCN(Cc2ccccc2)CC1,40*,-12,-0.6,92,-3,0.0063,0.042*,0.032,0.03*,0.031*,0.026*
CC(C)(C)c1cc(CSC(=S)NC2CCS(=O)(=O)C2)c(Br)c(C(C)(C)C)c1 (stereo not given),0.44,-8,1.9,99,1,.,.,.,.,.,.
CC(C)(C)NC(=O)C(=O)NNC(=O)c1cccc(Br)c1,33*,9,-0.62,93,0,0.0096*,0.054*,0.047*,0.047*,0.05*,0.028*
Cc1ccccc1-n1c(-c2ccc3ccccc3n2)n[nH]c1=S,11*,-16,-0.5,106,1,0.011,0.023*,0.035,?,?,0.013
COc1ccc(CC(=O)N2CCN(C(=O)c3ccco3)CC2)cc1,0.061,2,-0.31,76,-4,.,.,.,.,.,.
CC1(C)CC(n2c(=S)[nH]c3ccccc3c2=O)CCO1 (stereo not given),14*,2,-1.1,99,0,0.012,0.035*,0.032,0.022*,0.031*,?
CCC(=O)NC(=S)Nc1ccc(NC(=O)c2ccc(Br)o2)cc1,0.52,-12,1.9,88,2,.,.,.,.,.,.
SMILES,Cl transport mod,pCIP destab,Dynein transport,ABCB6 inh 2,V-ATPase pHluor,KCC2 sec1,KCC2 bumet counter,KCC2 sec2,HEK counter1,KCC2 retest ouab,HEK counter2
CCOC(=O)Cc1csc(Nc2ccc(Cl)cc2)n1,-0.51,-3,-0.025,96,0,.,.,.,.,.,.
COC(=O)CSCC(=O)Nc1nnc(-c2ccccc2C)s1,-0.0066,-5,-0.65,101,0,.,.,.,.,.,.
COC(=O)c1c(NS(C)(=O)=O)sc2c1CCCC2,1.1,4,0.29,102,-1,.,.,.,.,.,.
CCCCOc1ccccc1C(=O)NNC(=S)NC(=O)c1ccccc1[N+](=O)[O-],.,-11,.,104,-3,.,.,.,.,.,.
CCNc1nc(NCC)nc(Oc2ccc(N)cc2)n1,.,-15,-0.08,96,-4,0.0067,0.0046,0.031,0.0074,0.018,0.0096
Cc1cc(C)c2nc(N3CCC(C(=O)N4CCCC4)CC3)sc2c1,.,2,-0.18,97,-2,?,0.0057,0.034,0.0041,0.015*,0.011
O=C(/C=C/c1cccc([N+](=O)[O-])c1)Nc1cccc(NC(=O)c2cccs2)c1,-4.6*,-2,0.074,98,-3,0.0071,?,0.025*,0.0072,0.015*,0.01
O=c1ccc(N=Nc2ccccc2)ccc1O,151*,0,0.061,93,44*,0.012*,0.12*,0.12*,0.11*,0.12*,0.11*
CC1(Oc2ccccc2-c2ccn[nH]2)CCN(Cc2ccc(OC(F)(F)F)cc2)C1 (stereo not given),.,.,.,96,.,.,.,.,.,.,.

# Screens: PubChem BioAssay, several laboratories
